Tests used:
Format in all cases: functional
[1] = tested on: HCT-15; assay: Cytotoxicity against human HCT15 cells at 10^-6 M after 48 hrs by SRB assay; settings: HCT-15, 48 h, read-out: GI
Method in brief: (§1)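 Run by NCI on its 60-line human tumor cell panel, after a three-cell-line prescreen. Cells were exposed to drug for 48 h over a 5-log range: 100, 10, 1, 0.1 and 0.01 micromolar. Growth was estimated by sulforhodamine B (SRB) protein staining. Percent growth inhibition (I%) was recorded at each concentration relative to untreated control cells.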

[2] = tested on: SF-295; assay: Cytotoxicity against human SF295 cells at 10^-6 M after 48 hrs by SRB assay; settings: SF-295, 48 h, read-out: GI
Method in brief: (§2)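 Second-stage screen in the 60-cell-line human tumor panel at NCI, over a 5-log range (100, 10, 1, 0.1, 0.01 micromolar). Cells were exposed to drug for 48 h and growth was estimated with a sulforhodamine B protein stain. The value is percent growth inhibition at each concentration.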

[3] = tested on: SW-620; assay: Cytotoxicity against human SW620 cells at 10^-6 M after 48 hrs by SRB assay; settings: SW-620, 48 h, read-out: GI
[4] = tested on: MDA-MB-435; assay: Cytotoxicity against human MDA-MB-435 cells at 10^-5 M after 48 hrs by SRB assay; settings: MDA-MB-435, 48 h, read-out: GI
Method in brief: (§3)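 Run in the NCI 60-cell-line screen after a three-line prescreen. Cells got a 48 h drug exposure; viability/growth was estimated with the sulforhodamine B protein assay. Growth inhibition (I%) was recorded at 100, 10, 1, 0.1 and 0.01 micromolar. Percent growth is relative to untreated control cells, and negative values indicate cell kill.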

[5] = tested on: NCI-H23; assay: Cytotoxicity against human NCI-H23 cells at 10^-6 M after 48 hrs by SRB assay; settings: NCI-H23, 48 h, read-out: GI; method in brief: as §3
[6] = tested on: OVCAR-3; assay: Cytotoxicity against human OVCAR3 cells at 10^-5 M after 48 hrs by SRB assay; settings: OVCAR-3, 48 h, read-out: GI; method in brief: as §3
[7] = tested on: MOLT-4; assay: Cytotoxicity against human MOLT4 cells at 10^-5 M after 48 hrs by SRB assay; settings: MOLT-4, 48 h, read-out: GI; method in brief: as §3
[8] = tested on: HCT-116; assay: Cytotoxicity against human HCT116 cells at 10^-6 M after 48 hrs by SRB assay; settings: HCT-116, 48 h, read-out: GI; method in brief: as §1
[9] = tested on: NCI-H522; assay: Cytotoxicity against human NCI-H522 cells at 10^-6 M after 48 hrs by SRB assay; settings: NCI-H522, 48 h, read-out: GI; method in brief: as §3
[10] = tested on: SNB-19; assay: Cytotoxicity against human SNB19 cells at 10^-6 M after 48 hrs by SRB assay; settings: SNB-19, 48 h, read-out: GI
[11] = tested on: MOLT-4; assay: Cytotoxicity against human MOLT4 cells at 10^-6 M after 48 hrs by SRB assay; settings: MOLT-4, 48 h, read-out: GI; method in brief: as §3
[12] = tested on: RPMI-8226; assay: Cytotoxicity against human RPMI8226 cells at 10^-6 M after 48 hrs by SRB assay; settings: RPMI-8226, 48 h, read-out: GI; method in brief: as §2
[13] = tested on: SK-MEL-2; assay: Cytotoxicity against human SK-MEL-2 cells at 10^-6 M after 48 hrs by SRB assay; settings: SK-MEL-2, 48 h, read-out: GI; method in brief: as §2
[14] = tested on: NCI-H226; assay: Cytotoxicity against human NCI-H226 cells at 10^-5 M after 48 hrs by SRB assay; settings: NCI-H226, 48 h, read-out: GI; method in brief: as §3
[15] = Cytotoxicity against human EKVX cells at 10^-5 M after 48 hrs by SRB assay; settings: read-out: GI; method in brief: as §1
[16] = tested on: SN12C; assay: Cytotoxicity against human SN12C cells at 10^-6 M after 48 hrs by SRB assay; settings: read-out: GI
[17] = tested on: NCI-H522; assay: Cytotoxicity against human NCI-H522 cells at 10^-5 M after 48 hrs by SRB assay; settings: NCI-H522, 48 h, read-out: GI; method in brief: as §3
[18] = tested on: IGROV-1; assay: Cytotoxicity against human IGROV1 cells at 10^-5 M after 48 hrs by SRB assay; settings: IGROV-1, 48 h, read-out: GI; method in brief: as §3
[19] = tested on: BT-549; assay: Cytotoxicity against human BT549 cells at 10^-6 M after 48 hrs by SRB assay; settings: BT-549, 48 h, read-out: GI; method in brief: as §1
[20] = tested on: TK-10; assay: Cytotoxicity against human TK10 cells at 10^-5 M after 48 hrs by SRB assay; settings: TK-10, 48 h, read-out: GI
[21] = tested on: ACHN; assay: Cytotoxicity against human ACHN cells at 10^-6 M after 48 hrs by SRB assay; settings: read-out: GI; method in brief: as §1
[22] = tested on: LOX IMVI; assay: Cytotoxicity against human LOXIMVI cells at 10^-6 M after 48 hrs by SRB assay; settings: read-out: GI; method in brief: as §3
[23] = tested on: SK-MEL-5; assay: Cytotoxicity against human SK-MEL-5 cells at 10^-6 M after 48 hrs by SRB assay; settings: SK-MEL-5, 48 h, read-out: GI; method in brief: as §2
[24] = tested on: OVCAR-8; assay: Cytotoxicity against human OVCAR8 cells at 10^-5 M after 48 hrs by SRB assay; settings: OVCAR-8, 48 h, read-out: GI; method in brief: as §2
[25] = tested on: OVCAR-3; assay: Cytotoxicity against human OVCAR3 cells at 10^-6 M after 48 hrs by SRB assay; settings: OVCAR-3, 48 h, read-out: GI; method in brief: as §3
[26] = tested on: A549; assay: Cytotoxicity against human A549 cells at 10^-6 M after 48 hrs by SRB assay; settings: A549, 48 h, read-out: GI; method in brief: as §1
[27] = tested on: M14; assay: Cytotoxicity against human M14 cells at 10^-5 M after 48 hrs by SRB assay; settings: M14, 48 h, read-out: GI; method in brief: as §3
[28] = tested on: NCI/ADR-RES; assay: Cytotoxicity against human NCI/ADR-RES cells at 10^-6 M after 48 hrs by SRB assay; settings: read-out: GI; method in brief: as §3
[29] = tested on: HOP-92; assay: Cytotoxicity against human HOP92 cells at 10^-6 M after 48 hrs by SRB assay; settings: HOP-92, 48 h, read-out: GI; method in brief: as §1
[30] = tested on: HOP-62; assay: Cytotoxicity against human HOP62 cells at 10^-5 M after 48 hrs by SRB assay; settings: HOP-62, 48 h, read-out: GI; method in brief: as §1
[31] = tested on: SK-MEL-28; assay: Cytotoxicity against human SK-MEL-28 cells at 10^-6 M after 48 hrs by SRB assay; settings: SK-MEL-28, 48 h, read-out: GI; method in brief: as §2
[32] = tested on: NCI-H23; assay: Cytotoxicity against human NCI-H23 cells at 10^-5 M after 48 hrs by SRB assay; settings: NCI-H23, 48 h, read-out: GI; method in brief: as §3
[33] = tested on: MDA-MB-231; assay: Cytotoxicity against human MDA-MB-231 cells at 10^-5 M after 48 hrs by SRB assay; settings: MDA-MB-231, 48 h, read-out: GI; method in brief: as §3
[34] = tested on: TK-10; assay: Cytotoxicity against human TK10 cells at 10^-6 M after 48 hrs by SRB assay; settings: TK-10, 48 h, read-out: GI
[35] = tested on: COLO 205; assay: Cytotoxicity against human COLO205 cells at 10^-5 M after 48 hrs by SRB assay; settings: COLO 205, 48 h, read-out: GI; method in brief: as §1
[36] = Cytotoxicity against human OVCAR5 cells at 10^-6 M after 48 hrs by SRB assay; settings: OVCAR-5, 48 h, read-out: GI; method in brief: as §2
[37] = tested on: ACHN; assay: Cytotoxicity against human ACHN cells at 10^-5 M after 48 hrs by SRB assay; settings: read-out: GI; method in brief: as §1

Row | SMILES | inhibition of growth at 1 µM [1] [%] | inhibition of growth at 1 µM [2] [%] | inhibition of growth at 1 µM [3] [%] | inhibition of growth at 10 µM [4] [%] | inhibition of growth at 1 µM [5] [%] | inhibition of growth at 10 µM [6] [%] | inhibition of growth at 10 µM [7] [%] | inhibition of growth at 1 µM [8] [%] | inhibition of growth at 1 µM [9] [%] | inhibition of growth at 1 µM [10] [%] | inhibition of growth at 1 µM [11] [%] | inhibition of growth at 1 µM [12] [%] | inhibition of growth at 1 µM [13] [%] | inhibition of growth at 10 µM [14] [%] | inhibition of growth at 10 µM [15] [%] | inhibition of growth at 1 µM [16] [%] | inhibition of growth at 10 µM [17] [%] | inhibition of growth at 10 µM [18] [%] | inhibition of growth at 1 µM [19] [%] | inhibition of growth at 10 µM [20] [%] | further results
1 | C#CCN(Cc1nc2cc(C(F)(F)F)ccc2nc1-c1ccccc1)c1ccc(C)cc1 | 63 | 56 | < 40 | 147 | < 40 | 125 | 88 | 66 | 49 | 54 | 67 | < 40 | 41 | 91 | < 40 | < 40 | 76 | 63 | < 40 | 54 | inhibition of growth at 1 µM [21]: < 40%; inhibition of growth at 1 µM [22]: < 40%; inhibition of growth at 1 µM [23]: < 40%; inhibition of growth at 10 µM [24]: 62%; inhibition of growth at 1 µM [25]: 62%; inhibition of growth at 1 µM [26]: 45%; inhibition of growth at 10 µM [27]: 95%; inhibition of growth at 1 µM [28]: 109%; inhibition of growth at 1 µM [29]: < 40%; inhibition of growth at 10 µM [30]: 71%; inhibition of growth at 1 µM [31]: < 40%; inhibition of growth at 10 µM [32]: 92%; inhibition of growth at 10 µM [33]: 64%; inhibition of growth at 1 µM [34]: < 40%; inhibition of growth at 10 µM [35]: 164%; inhibition of growth at 1 µM [36]: < 40%; inhibition of growth at 10 µM [37]: 95%
2 | CCN(Cc1nc2cc(C(F)(F)F)ccc2nc1-c1ccccc1)c1ccc(OC)c(OC)c1 | < 40 | < 40 | < 40 | 14 | 14 | 31 | 44 | 12 | < 40 | < 40 | < 40 | < 40 | < 40 | 32 | 23 | < 40 | 28 | 13 | < 40 | < 40 | inhibition of growth at 1 µM [21]: < 40%; inhibition of growth at 1 µM [22]: < 40%; inhibition of growth at 1 µM [23]: < 40%; inhibition of growth at 10 µM [24]: 72%; inhibition of growth at 1 µM [25]: 25%; inhibition of growth at 1 µM [26]: 56%; inhibition of growth at 10 µM [27]: 17%; inhibition of growth at 1 µM [28]: < 40%; inhibition of growth at 1 µM [29]: < 40%; inhibition of growth at 10 µM [30]: 18%; inhibition of growth at 1 µM [31]: < 40%; inhibition of growth at 10 µM [32]: 34%; inhibition of growth at 10 µM [33]: 36%; inhibition of growth at 1 µM [34]: < 40%; inhibition of growth at 10 µM [35]: < 40%; inhibition of growth at 1 µM [36]: < 40%; inhibition of growth at 10 µM [37]: 25%

— ChEMBL document CHEMBL3120154, “2-[N-Alkyl(R-phenyl)-aminomethyl]-3-phenyl-7-trifluoromethylquinoxalines as anticancer agents inhibitors of folate enzymes” (Eur J Med Chem, 2014)
